Measured values: ChEMBL document CHEMBL4689842, “EUbOPEN Chemogenomics Library wave 1” (2021)

Test system: Fibroblast
Assay: Multiplex assay against human fibroblast
Assay type: toxicity, cell-based
Summary of the method: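 At seeding, live cells were stained with Hoechst33342, BioTracker Green Microtubule Cytoskeleton Dye, MitoTracker Red and Annexin V Alexa Fluor 680. After compound addition they were imaged on a CQ1 microscope at 37°C and 5% CO2, and CellPathfinder machine-learning gating sorted them into Hoechst high-intensity objects or normal cells, with normal cells further split into healthy, pyknosed or fragmented nuclei and pyknosed cells into mitotic or apoptotic. Tubulin, mitochondrial-mass and membrane-permeability phenotypes are given as per cents of cells with healthy nuclei.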

[1] = 12 h, 1 µM, compound concentration 1 uM, replicate 1
[2] = 12 h, 1 µM, compound concentration 1 uM, replicate 2
[3] = 12 h, 10 µM, compound concentration 10 uM, replicate 1
[4] = 12 h, 10 µM, compound concentration 10 uM, replicate 2
[5] = 24 h, 1 µM, compound concentration 1 uM, replicate 1
[6] = 24 h, 1 µM, compound concentration 1 uM, replicate 2
[7] = 24 h, 10 µM, compound concentration 10 uM, replicate 1
[8] = 24 h, 10 µM, compound concentration 10 uM, replicate 2
[9] = 48 h, 1 µM, compound concentration 1 uM, replicate 1
[10] = 48 h, 1 µM, compound concentration 1 uM, replicate 2
[11] = 48 h, 10 µM, compound concentration 10 uM, replicate 1
[12] = 48 h, 10 µM, compound concentration 10 uM, replicate 2

CCC(=O)O[C@]1(C(=O)SCF)[C@H](C)C[C@H]2[C@@H]3C[C@H](F)C4=CC(=O)C=C[C@]4(C)[C@@]3(F)[C@@H](O)C[C@@]21C [FLUTICASONE PROPIONATE]
Population Apoptotic (%) [1]: 71%
Population Fragmented Nuclei (%) [1]: 22%
Population Healthy Nuclei (%) [1]: 45%
Population Hoechst High Intensity Objects (%) [1]: 13%
Population Membrane Permeable-Phenotype (%) [1]: 33%
Population Mitochondria Different-Phenotype (%) [1]: 0%
Population Mitotic Cells (%) [1]: 28%
Population Normal (%) [1]: 86%
Population Pyknosed Nuclei (%) [1]: 31%
Population Tubulin-Different-Phenotype (%) [1]: 40%
Total Cell Count [1]: 76
Population Fragmented Nuclei (%) [2]: 4%
Population Healthy Nuclei (%) [2]: 78%
Population Hoechst High Intensity Objects (%) [2]: 12%
Population Membrane Permeable-Phenotype (%) [2]: 3%
Population Mitochondria Different-Phenotype (%) [2]: 9%
Population Normal (%) [2]: 87%
Population Pyknosed Nuclei (%) [2]: 16%
Population Tubulin-Different-Phenotype (%) [2]: 9%
Total Cell Count [2]: 68
Population Apoptotic (%) [3]: 62%
Population Fragmented Nuclei (%) [3]: 26%
Population Healthy Nuclei (%) [3]: 50%
Population Hoechst High Intensity Objects (%) [3]: 16%
Population Membrane Permeable-Phenotype (%) [3]: 38%
Population Mitochondria Different-Phenotype (%) [3]: 30%
Population Mitotic Cells (%) [3]: 37%
Population Normal (%) [3]: 83%
Population Pyknosed Nuclei (%) [3]: 23%
Population Tubulin-Different-Phenotype (%) [3]: 53%
Total Cell Count [3]: 149
Population Apoptotic (%) [4]: 28%
Population Fragmented Nuclei (%) [4]: 8%
Population Healthy Nuclei (%) [4]: 81%
Population Hoechst High Intensity Objects (%) [4]: 8%
Population Membrane Permeable-Phenotype (%) [4]: 3%
Population Mitochondria Different-Phenotype (%) [4]: 37%
Population Mitotic Cells (%) [4]: 71%
Population Normal (%) [4]: 92%
Population Pyknosed Nuclei (%) [4]: 10%
Population Tubulin-Different-Phenotype (%) [4]: 35%
Total Cell Count [4]: 48
Population Apoptotic (%) [5]: 66%
Population Fragmented Nuclei (%) [5]: 21%
Population Healthy Nuclei (%) [5]: 62%
Population Hoechst High Intensity Objects (%) [5]: 25%
Population Membrane Permeable-Phenotype (%) [5]: 28%
Population Mitochondria Different-Phenotype (%) [5]: 0%
Population Mitotic Cells (%) [5]: 33%
Population Normal (%) [5]: 74%
Population Pyknosed Nuclei (%) [5]: 16%
Population Tubulin-Different-Phenotype (%) [5]: 34%
Total Cell Count [5]: 75
Population Apoptotic (%) [6]: 16%
Population Fragmented Nuclei (%) [6]: 3%
Population Healthy Nuclei (%) [6]: 84%
Population Hoechst High Intensity Objects (%) [6]: 11%
Population Membrane Permeable-Phenotype (%) [6]: 11%
Population Mitochondria Different-Phenotype (%) [6]: 11%
Population Mitotic Cells (%) [6]: 83%
Population Normal (%) [6]: 88%
Population Pyknosed Nuclei (%) [6]: 11%
Population Tubulin-Different-Phenotype (%) [6]: 20%
Total Cell Count [6]: 78
Population Apoptotic (%) [7]: 64%
Population Fragmented Nuclei (%) [7]: 30%
Population Healthy Nuclei (%) [7]: 50%
Population Hoechst High Intensity Objects (%) [7]: 12%
Population Membrane Permeable-Phenotype (%) [7]: 40%
Population Mitochondria Different-Phenotype (%) [7]: 27%
Population Mitotic Cells (%) [7]: 36%
Population Normal (%) [7]: 87%
Population Pyknosed Nuclei (%) [7]: 19%
Population Tubulin-Different-Phenotype (%) [7]: 47%
Total Cell Count [7]: 149
Population Apoptotic (%) [8]: 58%
Population Fragmented Nuclei (%) [8]: 5%
Population Healthy Nuclei (%) [8]: 78%
Population Hoechst High Intensity Objects (%) [8]: 8%
Population Membrane Permeable-Phenotype (%) [8]: 6%
Population Mitochondria Different-Phenotype (%) [8]: 31%
Population Mitotic Cells (%) [8]: 41%
Population Normal (%) [8]: 91%
Population Pyknosed Nuclei (%) [8]: 16%
Population Tubulin-Different-Phenotype (%) [8]: 25%
Total Cell Count [8]: 59
Population Apoptotic (%) [9]: 54%
Population Fragmented Nuclei (%) [9]: 41%
Population Healthy Nuclei (%) [9]: 43%
Population Hoechst High Intensity Objects (%) [9]: 24%
Population Membrane Permeable-Phenotype (%) [9]: 25%
Population Mitochondria Different-Phenotype (%) [9]: 0%
Population Mitotic Cells (%) [9]: 45%
Population Normal (%) [9]: 75%
Population Pyknosed Nuclei (%) [9]: 15%
Population Tubulin-Different-Phenotype (%) [9]: 38%
Total Cell Count [9]: 95
Population Apoptotic (%) [10]: 100%
Population Fragmented Nuclei (%) [10]: 26%
Population Healthy Nuclei (%) [10]: 72%
Population Hoechst High Intensity Objects (%) [10]: 15%
Population Membrane Permeable-Phenotype (%) [10]: 5%
Population Mitotic Cells (%) [10]: 0%
Population Normal (%) [10]: 84%
Population Pyknosed Nuclei (%) [10]: 0%
Population Tubulin-Different-Phenotype (%) [10]: 26%
Total Cell Count [10]: 120
Population Apoptotic (%) [11]: 75%
Population Fragmented Nuclei (%) [11]: 38%
Population Healthy Nuclei (%) [11]: 47%
Population Hoechst High Intensity Objects (%) [11]: 14%
Population Membrane Permeable-Phenotype (%) [11]: 29%
Population Mitochondria Different-Phenotype (%) [11]: 27%
Population Mitotic Cells (%) [11]: 25%
Population Normal (%) [11]: 85%
Population Pyknosed Nuclei (%) [11]: 14%
Population Tubulin-Different-Phenotype (%) [11]: 48%
Total Cell Count [11]: 167
Population Apoptotic (%) [12]: 100%
Population Fragmented Nuclei (%) [12]: 29%
Population Healthy Nuclei (%) [12]: 66%
Population Hoechst High Intensity Objects (%) [12]: 35%
Population Membrane Permeable-Phenotype (%) [12]: 11%
Population Mitochondria Different-Phenotype (%) [12]: 17%
Population Mitotic Cells (%) [12]: 0%
Population Normal (%) [12]: 64%
Population Pyknosed Nuclei (%) [12]: 3%
Population Tubulin-Different-Phenotype (%) [12]: 56%
Total Cell Count [12]: 176
